This is a sample that favours compounds with a hit; in the whole collection about 2.6% have one here.
TbMetRS inhib: blocks T. brucei methionyl-tRNA synthetase activity. purified T. brucei MetRS, ATP depletion, Kinase-Glo luminescence. AID 624268. hit rate 0.4% among 360,000. inhibition, % at 11.9 µM;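 active means inhibition above a per-plate cutoff of the control wells' mean inhibition plus 3 SD, cut at about 5.5% in these data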;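 further: 0% = DMSO wells median and 100% = median of wells with control inhibitor compound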
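Dosing: 11.9 µM compound single dose, 0.9% DMSO; Assay system: purified T. brucei MetRS enzyme; Measured by: Kinase-Glo luciferase luminescence reporting remaining unconsumed ATP; Schedule: 15 min plus 2 h at 25 °C.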
hiPSC survival: increases survival of single human iPS cells; hiPSC single-cell survival, ATPlite luminescence; 100% = ROCK inhibitor wells, 0% = DMSO; survival enhancement, % at 20 µM; hit rate 0.044% among 360,000; in the data active means survival enhancement above about 18%;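 further: cells exposed to compounds for 16 hours before the ATP read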
ABCB6 inh 2: inhibitors of human ABC transporter ABCB6. Q9NP58. K562-ABCB6 porphyrin accumulation, flow cytometry, 1 h; hits give low values. fluorescence ratio to DMSO, % at 10 µM. hit rate 0.19% among 360,000;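 active means fluorescence ratio to DMSO below 75%, the collection mean minus 3 SD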;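 further: signal is porphyrin accumulated inside mitochondria; 100% equals median channel fluorescence of DMSO control wells; lower ratio means ABCB6 inhibition with less porphyrin fluorescence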
Target sequence (Q9NP58 whole entry, looked up): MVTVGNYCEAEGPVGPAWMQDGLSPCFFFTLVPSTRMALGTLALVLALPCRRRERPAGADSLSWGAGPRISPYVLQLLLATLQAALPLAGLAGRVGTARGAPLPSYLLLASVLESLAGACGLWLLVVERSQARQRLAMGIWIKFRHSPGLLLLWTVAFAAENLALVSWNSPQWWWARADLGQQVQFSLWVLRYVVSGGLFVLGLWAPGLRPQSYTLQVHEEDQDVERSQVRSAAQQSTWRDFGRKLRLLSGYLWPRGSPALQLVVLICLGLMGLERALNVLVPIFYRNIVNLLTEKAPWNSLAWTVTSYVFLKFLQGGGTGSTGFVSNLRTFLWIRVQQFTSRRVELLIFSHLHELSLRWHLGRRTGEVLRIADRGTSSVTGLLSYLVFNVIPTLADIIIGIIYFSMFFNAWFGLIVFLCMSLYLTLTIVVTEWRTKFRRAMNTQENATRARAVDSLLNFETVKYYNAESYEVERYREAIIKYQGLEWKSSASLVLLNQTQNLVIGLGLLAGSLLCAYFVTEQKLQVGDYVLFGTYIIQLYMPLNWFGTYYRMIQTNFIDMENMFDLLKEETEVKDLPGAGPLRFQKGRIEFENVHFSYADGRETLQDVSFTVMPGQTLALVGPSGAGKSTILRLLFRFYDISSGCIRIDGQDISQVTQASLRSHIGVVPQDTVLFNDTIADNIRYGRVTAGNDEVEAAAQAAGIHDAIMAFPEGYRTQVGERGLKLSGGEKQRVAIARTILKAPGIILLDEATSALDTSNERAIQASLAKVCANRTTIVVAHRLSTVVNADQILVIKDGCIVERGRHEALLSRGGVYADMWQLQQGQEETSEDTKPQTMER
Exocytosis inh: lytic granule exocytosis inhibition. TALL-104 LAMP-1 surface exposure, flow cytometry; cells stimulated with thapsigargin and PMA. inhibition, % at 10 µM. hit rate 0.66% among 360,000. AID 651702;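 active means inhibition above about 55%, limit read from the data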
MC4R ag barr: agonists of human melanocortin 4 receptor (MC4R) beta-arrestin; P32245; U2OS MC4R beta-arrestin complementation, luminescence; percent of melanotan II response, DMSO zero; activation, % at 8.9 µM; hit rate 0.98% among 360,000; AID 540308;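 active means activation above a per-plate cutoff, the mean activation of sample wells on that plate plus 3 SD, cut at about 8% in these data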
MC4R antag cAMP: antagonists of human melanocortin 4 receptor (MC4R); P32245; MC4R-expressing cells, MTII-stimulated cAMP, LANCE TR-FRET; inhibition, % at 6.5 µM; hit rate 0.48% among 360,000;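 active means inhibition above its plate's cutoff, the mean of tested wells on that plate plus 3 SD, cut at about 29% in these data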;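 further: 0% = Melanotan II alone and 100% = Melanotan II plus saturating MCL0020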
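System: U2OS cells stably expressing human melanocortin 4 receptor (MC4R). Reagent: Melanotan II challenge after compound preincubation. Doses: 6.5 µM. Times: 30-min compound, 1-h challenge, 1-h detection, room temperature. Measured by: TR-FRET with Eu-cAMP and labeled anti-cAMP, 671 nm. Replicates: singlicate.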
TbMetRS confirm: confirmation of Trypanosoma brucei MetRS inhibitors | shares compounds with TbMetRS inhib | T. brucei MetRS enzyme, luminescence (ATP depletion) | inhibition, % at 11.9 µM | hit rate 93% among 1,400 | AID 624412; in the data active means inhibition above about 7%
Jurkat cytotox: kills Jurkat cells in T. brucei MetRS counterscreen. hit rate 12% among 1,400. Jurkat cells viability, ATP luminescence. inhibition, % at 8.3 µM. shares compounds with TbMetRS inhib; in the data active means inhibition above about 15%;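 further: 0% = vehicle and 100% = reference inhibitor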
TbMetRS FP orth: inhibits T. brucei methionyl tRNA synthetase in orthogonal FP test | shares compounds with TbMetRS inhib | purified T. brucei MetRS, fluorescence polarization | inhibition, % at 11.9 µM | hit rate 44% among 1,400 | AID 651607; in the data active means inhibition above about 17%;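 further: 0% = vehicle wells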
Exocytosis CP01: lytic granule exocytosis inhibition. inhibition, % at 10 µM. AID 651954. TALL-104 cells, LAMP-1 externalization, flow cytometry; stimulated with PMA plus thapsigargin. hit rate 11% among 1,500. shares compounds with Exocytosis inh; in the data active means inhibition above about 60%;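 further: 0% = stimulated vehicle wells and 100% = unstimulated wells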
The depositor's hits bear a star.

Screening O=S(=O)(c1ccccc1F)N1CCc2ccccc2C1 returned TbMetRS inhib 0, hiPSC survival 0, ABCB6 inh 2 86, Exocytosis inh -3, MC4R ag barr -2 and MC4R antag cAMP 6.
Screening Cc1cc(SCC(=O)N/N=C/c2ccc(O)cc2O)c(C)cc1Br returned TbMetRS inhib 52*, hiPSC survival 0, ABCB6 inh 2 89, Exocytosis inh 6, MC4R ag barr 0, MC4R antag cAMP 1, TbMetRS confirm 92*, Jurkat cytotox 41* and TbMetRS FP orth 75*.
`CC(C)Nc1ccc(Nc2ccnc3cc4ccccc4cc23)cc1` gave TbMetRS inhib 85*, hiPSC survival -1, ABCB6 inh 2 105, Exocytosis inh 79*, MC4R ag barr 8.5*, MC4R antag cAMP -12, TbMetRS confirm 88*, Jurkat cytotox 80*, TbMetRS FP orth 90* and Exocytosis CP01 32.
COc1cc2c(cc1OC)CN(c1ccc([N+](=O)[O-])cc1C#N)CC2 was read as TbMetRS inhib 11*, hiPSC survival 2, ABCB6 inh 2 96, Exocytosis inh 77*, MC4R ag barr 0, MC4R antag cAMP 4, TbMetRS confirm 19*, Jurkat cytotox 19*, TbMetRS FP orth 8 and Exocytosis CP01 -3.
`CCc1ccc(-c2cc(C)no2)cc1S(=O)(=O)N1CCOc2ccccc21` gave TbMetRS inhib 0, hiPSC survival 0, ABCB6 inh 2 94, Exocytosis inh 89*, MC4R ag barr -2, MC4R antag cAMP -3 and Exocytosis CP01 -2.
`Cc1noc(C)c1S(=O)(=O)N(C)C[C@H]1Oc2c(NC(=O)Nc3ccccc3)cccc2C(=O)N([C@H](C)CO)C[C@@H]1C` gave TbMetRS inhib 17*, hiPSC survival -3, ABCB6 inh 2 98, Exocytosis inh 65*, MC4R ag barr 0, MC4R antag cAMP 10, TbMetRS confirm 57*, Jurkat cytotox 3, TbMetRS FP orth 25* and Exocytosis CP01 -14.
`c1ccc(CCNc2ccnc3cc4ccccc4cc23)cc1` gave TbMetRS inhib 84*, hiPSC survival -3, ABCB6 inh 2 162, Exocytosis inh 56*, MC4R ag barr 17*, MC4R antag cAMP -11, TbMetRS confirm 92*, Jurkat cytotox 81*, TbMetRS FP orth 83* and Exocytosis CP01 92*.
CCOC(=O)c1cc(C(=O)c2cccs2)n2ccc(C(C)=O)cc12 was read as TbMetRS inhib -1, hiPSC survival 2, ABCB6 inh 2 100, Exocytosis inh 97*, MC4R ag barr -1, MC4R antag cAMP 8 and Exocytosis CP01 -2.
CCCCn1c(NS(=O)(=O)c2ccc(C)cc2)c(S(=O)(=O)c2ccccc2)c2nc3ccccc3nc21 was read as TbMetRS inhib 8.7*, hiPSC survival 1, ABCB6 inh 2 103, Exocytosis inh 68*, MC4R ag barr 3, MC4R antag cAMP -11, TbMetRS confirm 8.9*, Jurkat cytotox 0, TbMetRS FP orth 6 and Exocytosis CP01 0.
For COc1ccccc1-c1nc(C#N)c(N2CCc3ccccc3C2)o1 the results were TbMetRS inhib 0, hiPSC survival 5, ABCB6 inh 2 97, Exocytosis inh 2, MC4R ag barr 2 and MC4R antag cAMP 9.
`CCc1ccc2c(c1)c1nnc(NN)nc1n2CC` gave TbMetRS inhib 1, hiPSC survival 2, ABCB6 inh 2 103, Exocytosis inh -3, MC4R ag barr -1 and MC4R antag cAMP -6.
Screening COc1ccc(C2C(C(C)=O)=C(C)Nc3ncnn32)cc1 (centres undefined) returned TbMetRS inhib 0, hiPSC survival 1, ABCB6 inh 2 101, Exocytosis inh -8, MC4R ag barr 0 and MC4R antag cAMP 27.
For O=C(ON=C1CCN(c2ccc([N+](=O)[O-])cc2)CC1)c1ccccc1 the results were TbMetRS inhib 0, hiPSC survival 0, ABCB6 inh 2 101, Exocytosis inh 1, MC4R ag barr -1 and MC4R antag cAMP 4.
C=C(C)COc1ccc(-c2n[nH]c(C)c2-c2ccc(OC)cc2)c(O)c1 was read as TbMetRS inhib -1, hiPSC survival -4, ABCB6 inh 2 97, Exocytosis inh 65*, MC4R ag barr 9.6*, MC4R antag cAMP 12 and Exocytosis CP01 98*.
`Cc1ccc(NC(=O)CN(C)C(=O)c2cc(-c3cccs3)nn2-c2ccccc2)cc1` gave TbMetRS inhib 0, hiPSC survival 0, ABCB6 inh 2 93, Exocytosis inh 10, MC4R ag barr -4 and MC4R antag cAMP 11.
For CCc1ccccc1NC(=O)CNC(=O)c1ccc(-n2cncn2)c([N+](=O)[O-])c1 the results were TbMetRS inhib 18*, hiPSC survival 0, ABCB6 inh 2 100, Exocytosis inh 66*, MC4R ag barr -2, MC4R antag cAMP 5, TbMetRS confirm 47*, Jurkat cytotox -1, TbMetRS FP orth 23* and Exocytosis CP01 -2.
Screening O=C(O)c1cccc(-n2nnnc2SCc2ccccc2Cl)c1 returned TbMetRS inhib 0, hiPSC survival 2, ABCB6 inh 2 100, Exocytosis inh -7, MC4R ag barr -4 and MC4R antag cAMP 1.
N#CC1=C(N)Oc2cc(N)ccc2C1c1cccc(Br)c1 (centres undefined) was read as TbMetRS inhib 34*, hiPSC survival 0, ABCB6 inh 2 103, Exocytosis inh 72*, MC4R ag barr -3, MC4R antag cAMP -12, TbMetRS confirm 2, Jurkat cytotox 75*, TbMetRS FP orth 10 and Exocytosis CP01 -11.
`COc1ccc(NC(=O)c2c(NC(=O)CNCc3ccco3)sc3c2CCC3)c(OC)c1` gave TbMetRS inhib 0, hiPSC survival -3, ABCB6 inh 2 108, Exocytosis inh -1, MC4R ag barr -1 and MC4R antag cAMP 2.
CC1(C(=O)NS(=O)(=O)c2ccccc2)CCN1C(=O)Cc1ccccc1 (centres undefined) was read as TbMetRS inhib 0, hiPSC survival -1, ABCB6 inh 2 98, Exocytosis inh -3, MC4R ag barr -1 and MC4R antag cAMP 4.

Screening data: PubChem BioAssay, several laboratories
